Results as given in ChEMBL document CHEMBL4130346, “New quinoline-arylamidine hybrids: Synthesis, DNA/RNA binding and antitumor activity” (Eur J Med Chem, 2017).
Activity calls are given as the source filed them. No cut-off for these calls is given here.

Assays:
[1] = Chemical stability in aqueous solution after several weeks; assay type: physicochemical; conditions: buffer
Method in brief: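 Aqueous compound solutions were monitored for several weeks by UV-Vis absorbance at 220-900 nm. Linearity with concentration was checked up to 3.5 × 10^-5 mol dm-3, and spectra were recorded at 25–90 °C with reproducibility checked on cooling to 25 °C.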

[2] = Growth inhibition of MDCK1 cells after 72 hrs by MTT assay; set-up: species or system Canis lupus familiaris; conditions: dog
Method in brief: (§1)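 Adherent cells (2x10^4 cells/cm3) attached overnight, then were exposed to compound for 72 h. Medium was replaced with 5 mg/cm3 MTT, formazan was dissolved in DMSO and absorbance read at 595 nm. Percent growth was taken relative to untreated control minus background. GI50 came from a variable-slope log-inhibitor fit, as mean ± SD of three independent experiments in triplicate.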

[3] = system: K562; test: Growth inhibition of human K562 cells after 72 hrs by MTT assay; assay type: functional; conditions: K562, 72 h
Method in brief: (§2)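 Leukemia cells (1x10^5 cells/cm3) were exposed to compound for 72 h, then MTT (5 mg/cm3) was added for 4 h. Formazan was dissolved with 10% SDS in 0.01 mol dm-3 HCl and absorbance read at 595 nm. Percent growth was taken versus untreated control minus background. GI50 came from a variable-slope fit, as mean ± SD of three independent experiments in triplicate.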

[4] = system: HeLa; test: Growth inhibition of human HeLa cells after 72 hrs by MTT assay; assay type: functional; method in brief: as §1
[5] = Solubility of the compound in water; assay type: physicochemical
[6] = system: Caco-2; test: Growth inhibition of human Caco2 cells after 72 hrs by MTT assay; assay type: functional; conditions: Caco-2, 72 h; method in brief: as §1
[7] = system: Raji; test: Growth inhibition of human Raji cells after 72 hrs by MTT assay; assay type: functional; method in brief: as §2
[8] = system: Calf thymus DNA; test: Binding affinity to calf thymus DNA minor groove at 0.1, 0.3, 0.5, 0.7 compound to ds-polynucleotide ratio by CD-spectrophotometric method; assay type: nucleic-acid assay; conditions: Bos taurus
Method in brief: (§3)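 Induced CD spectra were recorded in 1 cm quartz cuvettes in Na cacodylate buffer (I = 0.05 mol dm-3, pH 7.0) with ct-DNA or polyA-polyU. Compound was added at r = [compound]/[polynucleotide] = 0.1, 0.3, 0.5 and 0.7. The CD signal was followed as a function of r.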

[9] = system: Calf thymus DNA; test: Binding affinity to calf thymus DNA assessed as change in melting temperature at 0.3 compound to ds-polynucleotide ratio by spectrophotometric method; assay type: nucleic-acid assay; conditions: Bos taurus
Method in brief: (§4)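 Thermal melting of ct-DNA (sonicated, filtered) or polyA-polyU in Na cacodylate buffer, I = 0.05 mol dm-3, pH 7.0, at given r = [compound]/[polynucleotide]; polynucleotide as phosphate concentration. Tm from maximum of first derivative, checked by tangent method. ΔTm = Tm(complex) − Tm(free nucleic acid), average of at least two measurements, error ±0.5 °C.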

[10] = Binding affinity to polyA-polyU (unknown origin) by UV-vis spectrophotometric method
Method in brief: (§5)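 UV-Vis titration at room temperature in Na cacodylate buffer (I = 0.05 mol dm-3, pH 7.0). Portions of ct-DNA or polyA-polyU were added to a fixed compound concentration until saturation, with dilution correction. Polynucleotide was measured as phosphate. Ks and n were obtained by Scatchard analysis, together with the hypochromic change at the absorption maximum.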

[11] = system: Calf thymus DNA; test: Disruption of calf thymus DNA helix at 0.1, 0.3, 0.5, 0.7 compound to ds-polynucleotide ratio by CD-spectrophotometric method; assay type: nucleic-acid assay; conditions: Bos taurus; method in brief: as §3
[12] = system: Calf thymus DNA; test: Binding affinity to calf thymus DNA by UV-vis spectrophotometric method; assay type: nucleic-acid assay; conditions: Bos taurus; method in brief: as §5
[13] = Binding affinity to polyA-polyU (unknown origin) assessed as hypochromic effect by UV-vis spectrophotometric method; method in brief: as §5
[14] = system: Calf thymus DNA; test: Binding affinity to calf thymus DNA assessed as hypochromic effect by UV-vis spectrophotometric method; assay type: nucleic-acid assay; conditions: Bos taurus; method in brief: as §5
[15] = system: Calf thymus DNA; test: Binding affinity to calf thymus DNA assessed as change in melting temperature at 0.5 compound to ds-polynucleotide ratio by spectrophotometric method; assay type: nucleic-acid assay; conditions: Bos taurus; method in brief: as §4
[16] = system: Calf thymus DNA; test: Binding affinity to calf thymus DNA assessed as change in melting temperature at 0.1 compound to ds-polynucleotide ratio by spectrophotometric method; assay type: nucleic-acid assay; conditions: Bos taurus; method in brief: as §4
[17] = Binding affinity to polyA-polyU (unknown origin) assessed as change in melting temperature at 0.5 compound to ds-polynucleotide ratio by spectrophotometric method; method in brief: as §4
[18] = Binding affinity to polyA-polyU (unknown origin) assessed as change in melting temperature at 0.1 compound to ds-polynucleotide ratio by spectrophotometric method; method in brief: as §4
[19] = Binding affinity to polyA-polyU (unknown origin) assessed as change in melting temperature at 0.3 compound to ds-polynucleotide ratio by spectrophotometric method; method in brief: as §4

Row | Stability [1] | GI50 [3] [µM] | GI50 [4] [µM] | solubility [5] [µM] | GI50 [6] [µM] | GI50 [7] [µM] | Activity [8] | ΔTm [9] [°C] | log Ks [10] | Activity [11] | log Ks [12] | Activity [13] | Activity [14] [%] | ΔTm [15] [°C] | ΔTm [16] [°C] | ΔTm [17] [°C] | ΔTm [18] [°C] | ΔTm [19] [°C] | Structure (SMILES) | GI50 at 72 h [2] [µM]
1 | Stable | 51.9 | 60.8 | 1000 | 50.7 | 51.5 | – | – | – | – | – | – | – | – | – | – | – | – | Cl.Cl.Clc1ccc2c(NCCOc3ccc(C4=NCCN4)cc3)ccnc2c1 | 78.4
2 | Stable | > 100 | > 100 | 1000 | > 100 | > 100 | – | – | – | – | – | – | – | – | – | – | – | – | CC(C)NC(=N)c1ccc(OCCNc2ccnc3cc(Cl)ccc23)cc1.Cl.Cl.Cl | > 100
3 | Stable | 34.7 | > 100 | 1000 | > 100 | 29.3 | Active | 8.4 | inactive | Active | 6.72 | inactive | 17.7 | 8.4 | 4.84 | – | – | – | Cl.Cl.Cl.N=C(N)c1ccc2nc(-c3ccc(OCCNc4ccnc5cc(Cl)ccc45)cc3)[nH]c2c1 | 71.6
4 | Stable | 76.9 | > 100 | 1000 | 84.5 | 96.9 | – | – | – | – | – | – | – | – | – | – | – | – | Cl.Cl.N=C(NC1CCCC1)c1ccc(OCCNc2ccnc3cc(Cl)ccc23)cc1 | > 100
5 | Stable | 82.9 | 56.6 | 1000 | 47.7 | 51.8 | – | 2.28 | – | – | – | – | – | 2.28 | 2.01 | – | 0.36 | -0.36 | CC(C)NC(=N)c1ccc(Oc2ccnc3cc(Cl)ccc23)cc1.Cl.Cl.Cl | 57.7
6 | Stable | 48.7 | 57.7 | 1000 | 64 | 40.8 | – | 2.67 | – | – | – | – | – | 2.73 | 2.65 | 1.49 | 1.18 | 2.18 | Cl.Cl.Clc1ccc2c(Oc3ccc(C4=NCCN4)cc3)ccnc2c1 | 56.6

Continued, molecule first:

Row | Structure (SMILES) | Stability [1] | GI50 [3] [µM] | GI50 [4] [µM] | solubility [5] [µM] | GI50 [6] [µM] | GI50 [7] [µM] | Activity [8] | ΔTm [9] [°C] | log Ks [10] | Activity [11] | log Ks [12] | Activity [13] | Activity [14] [%] | ΔTm [15] [°C] | ΔTm [16] [°C] | ΔTm [17] [°C] | ΔTm [18] [°C] | ΔTm [19] [°C] | GI50 at 72 h [2] [µM]
7 | CC(C)CNC(=N)c1ccc(OCCNc2ccnc3cc(Cl)ccc23)cc1.Cl.Cl.Cl | Stable | 77.3 | > 100 | 1000 | 92.6 | 86.2 | – | – | – | – | – | – | – | – | – | – | – | – | > 100
8 | Cl.Cl.Cl.N=C(N)c1ccc(OCCNc2ccnc3cc(Cl)ccc23)cc1 | Stable | 49.5 | 74 | 1000 | 68.6 | 58.9 | – | – | – | – | – | – | – | – | – | – | – | – | 74.4
9 | Cl.Cl.Clc1ccc2c(NCCOc3ccc(C4=NCCCN4)cc3)ccnc2c1 | Stable | > 100 | > 100 | 1000 | > 100 | > 100 | – | – | – | – | – | – | – | – | – | – | – | – | > 100
10 | CC(C)NC(=N)c1ccc2nc(-c3ccc(OCCNc4ccnc5cc(Cl)ccc45)cc3)[nH]c2c1.Cl.Cl.Cl | Stable | 17.2 | > 100 | 1000 | > 100 | 19.6 | Active | 9.05 | inactive | Active | 6.63 | inactive | 23.7 | 9.83 | 5.83 | – | – | – | > 100
11 | Cl.Cl.N=C(N)c1ccc(Oc2ccnc3cc(Cl)ccc23)cc1 | Stable | 62.5 | 59.1 | 1000 | 57.6 | 53 | – | 2.17 | – | – | – | – | – | 2.07 | 1.76 | -0.26 | 0 | -0.16 | 52.8
12 | Cl.Cl.Cl.Clc1ccc2c(NCCOc3ccc(-c4nc5ccc(C6=NCCCN6)cc5[nH]4)cc3)ccnc2c1 | Stable | 13.3 | > 100 | 1000 | > 100 | 19 | Active | 9.76 | inactive | Active | 6.52 | inactive | 31 | 10.8 | 6.33 | – | – | – | 100
13 | Cl.Cl.Clc1ccc2c(Oc3ccc(C4=NCCCN4)cc3)ccnc2c1 | Stable | 62 | 57 | 1000 | 53.3 | 50.8 | – | 1.86 | – | – | – | – | – | 1.96 | 2.08 | 1.32 | 1.62 | 1.22 | 37.5
